In ChEMBL document CHEMBL1155867, “Synthesis and evaluation of alpha,alpha'-disubstituted phenylacetate derivatives for T-type calcium channel blockers” (Bioorg Med Chem Lett, 2008):
pIC50: −log10 of the molar value. Each block holds one compound with its values, some of them ahead of it.

Key:
[1] = target: T1, Voltage-dependent T-type calcium channel subunit alpha-1G (Homo sapiens, UniProt O43497); assay: Antagonist activity at T type calcium channel alpha1G expressed in HEK293 cells assessed as inhibition of peak currents at 10 uM by whole-cell patch-clamp method; type: functional, cell-based
T1 sequence (O43497 whole entry): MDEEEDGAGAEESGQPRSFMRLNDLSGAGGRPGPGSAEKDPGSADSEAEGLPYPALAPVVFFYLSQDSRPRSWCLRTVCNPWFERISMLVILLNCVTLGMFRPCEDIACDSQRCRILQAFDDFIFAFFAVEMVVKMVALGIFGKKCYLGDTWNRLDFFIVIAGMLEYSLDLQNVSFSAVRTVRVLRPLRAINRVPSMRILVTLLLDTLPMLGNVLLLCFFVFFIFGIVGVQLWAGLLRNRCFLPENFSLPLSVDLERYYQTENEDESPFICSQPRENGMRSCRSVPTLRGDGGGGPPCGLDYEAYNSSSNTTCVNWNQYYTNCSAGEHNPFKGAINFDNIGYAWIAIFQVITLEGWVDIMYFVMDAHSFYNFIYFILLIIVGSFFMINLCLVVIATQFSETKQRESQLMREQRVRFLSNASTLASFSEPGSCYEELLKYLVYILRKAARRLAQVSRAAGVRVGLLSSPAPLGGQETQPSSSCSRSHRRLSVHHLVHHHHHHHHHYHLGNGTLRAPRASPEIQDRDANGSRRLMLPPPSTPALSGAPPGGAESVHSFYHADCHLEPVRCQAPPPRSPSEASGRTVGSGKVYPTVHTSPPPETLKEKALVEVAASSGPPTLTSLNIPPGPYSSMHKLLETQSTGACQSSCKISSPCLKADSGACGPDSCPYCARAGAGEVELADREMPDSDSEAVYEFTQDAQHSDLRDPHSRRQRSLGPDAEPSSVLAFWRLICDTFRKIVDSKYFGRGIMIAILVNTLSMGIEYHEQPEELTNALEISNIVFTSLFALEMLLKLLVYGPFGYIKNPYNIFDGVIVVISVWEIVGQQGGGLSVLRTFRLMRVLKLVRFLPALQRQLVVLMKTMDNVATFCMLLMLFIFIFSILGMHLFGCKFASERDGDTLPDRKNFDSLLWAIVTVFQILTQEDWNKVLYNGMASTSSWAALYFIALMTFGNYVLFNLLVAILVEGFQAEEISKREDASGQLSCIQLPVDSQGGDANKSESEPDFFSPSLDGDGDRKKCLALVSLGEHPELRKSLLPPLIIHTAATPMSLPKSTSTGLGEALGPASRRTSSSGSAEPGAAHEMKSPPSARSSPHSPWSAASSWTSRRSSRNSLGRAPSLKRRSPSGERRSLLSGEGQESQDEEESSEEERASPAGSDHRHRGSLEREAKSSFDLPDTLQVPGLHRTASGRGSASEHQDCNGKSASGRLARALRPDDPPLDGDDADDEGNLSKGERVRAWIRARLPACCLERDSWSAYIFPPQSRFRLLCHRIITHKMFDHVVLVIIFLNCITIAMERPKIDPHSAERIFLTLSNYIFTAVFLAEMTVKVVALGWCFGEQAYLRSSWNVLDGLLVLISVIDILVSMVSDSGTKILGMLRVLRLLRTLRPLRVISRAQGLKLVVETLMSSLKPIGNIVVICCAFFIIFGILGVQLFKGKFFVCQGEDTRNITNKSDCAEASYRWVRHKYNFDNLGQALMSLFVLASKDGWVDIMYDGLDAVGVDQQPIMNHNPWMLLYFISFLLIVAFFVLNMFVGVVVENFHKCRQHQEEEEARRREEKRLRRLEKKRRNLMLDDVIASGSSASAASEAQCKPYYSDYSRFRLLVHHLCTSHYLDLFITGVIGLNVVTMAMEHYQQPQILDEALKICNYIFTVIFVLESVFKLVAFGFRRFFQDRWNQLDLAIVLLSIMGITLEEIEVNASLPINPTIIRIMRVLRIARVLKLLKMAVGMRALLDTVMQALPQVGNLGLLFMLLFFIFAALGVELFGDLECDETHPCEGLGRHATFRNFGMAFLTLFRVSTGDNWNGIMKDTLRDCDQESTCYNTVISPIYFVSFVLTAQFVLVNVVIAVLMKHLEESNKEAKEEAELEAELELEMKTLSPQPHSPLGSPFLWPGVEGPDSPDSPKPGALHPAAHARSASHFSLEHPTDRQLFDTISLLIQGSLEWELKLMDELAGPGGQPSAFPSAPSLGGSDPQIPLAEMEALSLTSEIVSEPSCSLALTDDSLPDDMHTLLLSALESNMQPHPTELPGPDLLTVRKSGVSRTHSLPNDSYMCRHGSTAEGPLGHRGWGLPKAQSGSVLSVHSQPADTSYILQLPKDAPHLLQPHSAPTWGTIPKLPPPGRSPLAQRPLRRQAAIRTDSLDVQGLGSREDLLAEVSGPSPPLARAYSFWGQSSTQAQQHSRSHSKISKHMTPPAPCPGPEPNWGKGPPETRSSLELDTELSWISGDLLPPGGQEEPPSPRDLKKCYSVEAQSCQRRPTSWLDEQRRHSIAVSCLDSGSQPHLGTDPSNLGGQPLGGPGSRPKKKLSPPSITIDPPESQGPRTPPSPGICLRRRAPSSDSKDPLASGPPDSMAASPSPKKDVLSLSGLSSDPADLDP

[2] = target: T1, Voltage-dependent T-type calcium channel subunit alpha-1G; assay: Antagonist activity at T type calcium channel alpha1G expressed in HEK293 cells assessed as inhibition of peak currents by whole-cell patch-clamp method; type: functional, cell-based
Outline: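 Whole-cell patch clamp on HEK293 cells expressing alpha1G. External solution contained 140 mM NaCl, CaCl2, 10 mM Hepes and 10 mM glucose at pH 7.4. Pipettes were 3–4 MΩ, with Mg-ATP in the internal solution. Currents were evoked every 15 s by a 50 ms step from −100 to −30 mV. IC50 came from dose–response fits of peak current inhibition.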

[3] = target: Voltage-gated inwardly rectifying potassium channel KCNH2 (Homo sapiens, UniProt Q12809); assay: Inhibition of human ERG channel
Voltage-gated inwardly rectifying potassium channel KCNH2, sequence (Q12809 whole entry): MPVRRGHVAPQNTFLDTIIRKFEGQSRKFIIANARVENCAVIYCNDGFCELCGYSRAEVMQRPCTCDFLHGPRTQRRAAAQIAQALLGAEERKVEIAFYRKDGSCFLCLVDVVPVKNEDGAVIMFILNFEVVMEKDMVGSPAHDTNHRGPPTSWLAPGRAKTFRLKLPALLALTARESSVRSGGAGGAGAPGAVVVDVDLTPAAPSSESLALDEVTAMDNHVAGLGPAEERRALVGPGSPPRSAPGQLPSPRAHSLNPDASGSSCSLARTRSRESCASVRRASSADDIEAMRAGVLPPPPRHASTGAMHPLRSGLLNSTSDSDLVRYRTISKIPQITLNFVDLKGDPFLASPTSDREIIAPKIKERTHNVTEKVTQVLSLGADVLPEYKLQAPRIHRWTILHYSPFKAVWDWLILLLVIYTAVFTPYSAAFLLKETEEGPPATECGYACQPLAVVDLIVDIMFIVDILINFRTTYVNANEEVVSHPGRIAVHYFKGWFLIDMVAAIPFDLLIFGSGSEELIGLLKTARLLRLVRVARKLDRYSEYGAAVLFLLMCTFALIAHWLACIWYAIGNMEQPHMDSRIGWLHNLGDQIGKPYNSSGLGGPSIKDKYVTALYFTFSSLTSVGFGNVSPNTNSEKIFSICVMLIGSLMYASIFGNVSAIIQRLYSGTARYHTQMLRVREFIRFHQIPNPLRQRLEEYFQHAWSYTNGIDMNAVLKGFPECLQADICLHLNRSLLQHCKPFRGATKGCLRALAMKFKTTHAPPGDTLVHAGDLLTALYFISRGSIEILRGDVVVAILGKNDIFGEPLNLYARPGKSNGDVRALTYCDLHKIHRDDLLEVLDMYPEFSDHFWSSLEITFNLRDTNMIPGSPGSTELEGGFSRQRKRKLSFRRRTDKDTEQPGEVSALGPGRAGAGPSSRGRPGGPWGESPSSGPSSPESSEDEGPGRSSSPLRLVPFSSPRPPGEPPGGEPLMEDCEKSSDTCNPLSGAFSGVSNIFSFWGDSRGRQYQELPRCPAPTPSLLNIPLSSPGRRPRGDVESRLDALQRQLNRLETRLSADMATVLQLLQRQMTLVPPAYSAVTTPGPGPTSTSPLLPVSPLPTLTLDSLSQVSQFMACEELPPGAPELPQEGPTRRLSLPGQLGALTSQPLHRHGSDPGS

[4] = Inhibition of L type calcium channel at 1 uM
[5] = Ratio of IC50 for human ERG channel to IC50 for T type calcium channel alpha1G
[6] = Selectivity for T type calcium channel alpha1G over L type calcium channel
[7] = Tmax in mouse brain at 50 mg/kg, po; type: ADME, organism-based; parameters: dose 50 mg/kg, route oral
Outline: (§1)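 Single oral gavage dose of 50 mg/kg to mice. Vehicle was DMA/Cremophor EL/PBS (10/10/80 v/v %). Plasma and brain were sampled. AUC0–t was calculated by the linear trapezoidal rule, and brain/plasma ratio was taken as AUCbrain/AUCplasma.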

[8] = Tmax in mouse plasma at 50 mg/kg, po; type: ADME, organism-based; parameters: dose 50 mg/kg, route oral; outline: as §1
[9] = Cmax in mouse brain at 50 mg/kg, po; type: ADME, organism-based; parameters: dose 50 mg/kg, route oral; outline: as §1
[10] = Cmax in mouse plasma at 50 mg/kg, po; type: ADME, organism-based; parameters: dose 50 mg/kg, route oral; outline: as §1
[11] = Ratio of Cmax for mouse brain to Cmax for mouse plasma at 50 mg/kg, po; type: ADME, organism-based; parameters: dose 50 mg/kg, route oral
[12] = AUC (0 to t) in mouse brain at 50 mg/kg, po; type: ADME, organism-based; parameters: dose 50 mg/kg, route oral; outline: as §1
[13] = AUC (0 to t) in mouse plasma at 50 mg/kg, po; type: ADME, organism-based; parameters: dose 50 mg/kg, route oral; outline: as §1
[14] = Ratio of AUC (0 to t) for mouse brain to AUC (0 to t) for mouse plasma at 50 mg/kg, po; type: ADME, organism-based; parameters: dose 50 mg/kg, route oral
Outline: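 Mice got a single oral 50 mg/kg dose in DMA/Cremophor EL/PBS (10/10/80 v/v %). Plasma and brain levels were measured to give Tmax, Cmax and AUC0–t, with AUC by the linear trapezoidal rule. Brain/plasma ratio taken from the brain and plasma parameters (B/P = AUC_brain/AUC_plasma).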

[15] = Metabolic stability in mouse liver; type: ADME, tissue-based; conditions: liver (preparation not stated)
[16] = target: T1, Voltage-dependent T-type calcium channel subunit alpha-1G; assay: Antagonist activity at T type calcium channel alpha1G expressed in HEK293 cells assessed as inhibition of peak currents by whole-cell patch-clamp method
[17] = target: T1, Voltage-dependent T-type calcium channel subunit alpha-1G; assay: Antagonist activity at T type calcium channel alpha1G expressed in HEK293 cells assessed as inhibition of peak currents at 1 uM by whole-cell patch-clamp method; type: functional, cell-based

inhibition [1]: 89.3%
Compound: COC(=O)C(CCCN1CCN(Cc2cccc(F)c2)CC1)(c1ccc(Br)cc1)C(C)C (stereo not drawn)

pIC50 [2]: 6.55 | inhibition [1]: 93%
Compound: COC(=O)C(CCCN1CCN(Cc2cccc(C(F)(F)F)c2)CC1)(c1ccc(Br)cc1)C(C)C (stereo not drawn)

pIC50 [2]: 7.02 | inhibition [1]: 94.1%
Compound: COC(=O)C(CCCN1CCN(c2ccccc2OC)CC1)(c1ccc(Br)cc1)C(C)C (stereo not drawn)

inhibition [1]: 91.4%
Compound: CCOC(=O)C(CCCN(C)CCCc1nc2cc(C)c(C)cc2[nH]1)(c1ccccc1)C(C)C (stereo not drawn)

inhibition [1]: 96%
Compound: COC(=O)C(CCCN1CCN(Cc2ccc(OC)cc2)CC1)(c1ccc(Br)cc1)C(C)C (stereo not drawn)

inhibition [4]: 0% | Ratio IC50 [5]: 21.8 | Selectivity Index [6]: > 1000 | Tmax [7]: 1 h | Tmax [8]: 1 h | Cmax [9]: 274 ng/mL | Cmax [10]: 1620 ng/mL | Kp [11]: 0.17 | AUC(0-t) [12]: 973 ng·h/mL | AUC(0-t) [13]: 3900 ng·h/mL | Kp [14]: 0.25 | half-life [15]: 1 h | inhibition [1]: 96.9% | pIC50 [16]: 8.09
Compound: COC(=O)C(CCCN(C)CCCc1nc2ccccc2[nH]1)(c1ccc(Br)cc1)C(C)C (stereo not drawn)
pIC50 [3]: 6.75

inhibition [1]: 95.1%
Compound: COC(=O)C(CCCN1CCN(Cc2ccc(OC)c(OC)c2OC)CC1)(c1ccc(Br)cc1)C(C)C (stereo not drawn)

Continued, compound first:

Compound: CCOC(=O)C(CCCN1CCN(Cc2ccc(F)cc2)CC1)(c1ccccc1)C(C)C (stereo not drawn)
inhibition [1]: 94%

Compound: COC(=O)C(CCCN1CCN(Cc2cccc(C)c2)CC1)(c1ccc(Br)cc1)C(C)C (stereo not drawn)
inhibition [1]: 94.9%

Compound: CCOC(=O)C(CCCN1CCN(Cc2ccc(OC)cc2)CC1)(c1ccccc1)C(C)C (stereo not drawn)
inhibition [1]: 96.3%

Compound: CCOC(=O)C(CCCN(C)CCCc1nc2ccccc2[nH]1)(c1ccccc1)C(C)C (stereo not drawn)
inhibition [1]: 98.3%

Compound: COC(=O)C(CCCN(C)CCCc1nc2ccccc2[nH]1)(c1ccc(OC)cc1)C(C)C (stereo not drawn)
inhibition [1]: 93.5%

Compound: COC(=O)C(CCCN1CCN(Cc2ccc(F)cc2)CC1)(c1ccc(Br)cc1)C(C)C (stereo not drawn)
inhibition [1]: 96.5%

Compound: COC(=O)C(CCCN(C)CCCc1nc2cc(OC)ccc2[nH]1)(c1ccc(OC)cc1)C(C)C (stereo not drawn)
inhibition [1]: 91.7%

Compound: COC(=O)C(CCCN1CCN(Cc2ccccc2F)CC1)(c1ccc(Br)cc1)C(C)C (stereo not drawn)
inhibition [1]: 90.4%

Compound: COC(=O)C(CCCN(C)CCCc1nc2cc(C)c(C)cc2[nH]1)(c1ccc(Br)cc1)C(C)C (stereo not drawn)
inhibition [17]: 94.2%

Compound: COC(=O)C(CCCN(C)CCCc1nc2cc(OC)ccc2[nH]1)(c1ccc(Br)cc1)C(C)C (stereo not drawn)
inhibition [1]: 94.5%
